According to ChEMBL document CHEMBL3044632, “Synthesis, crystal structure, and biological activity of 4-methyl-1,2,3-thiadiazole-containing 1,2,4-triazolo[3,4-b][1,3,4]thiadiazoles” (J Agric Food Chem, 2010):
In brackets after ≈: the same amount, converted by molar mass. Activity calls are given as the source filed them. The calls are words filed in the database; no cut-off is given here.

Tests used:
[1] = tested on: Botryosphaeria berengeriana; assay: Fungicide activity against Botryosphaeria berengeriana assessed as growth inhibition at 50 ug/mL at 24 to 26 degC measured after 2 days; type: functional; details: 48 h, read-out: GI
Nicotiana tabacum [2] = assay: Phytotoxicity against Nicotiana tabacum (tobacco) plant at 50 to 500 ug/mL; type: organism-based; details: in vivo
Thanatephorus cucumeris [3] = assay: Fungicide activity against Thanatephorus cucumeris assessed as growth inhibition at 50 ug/mL at 24 to 26 degC measured after 2 days; type: functional; details: 48 h, read-out: GI
Cercospora beticola = assay: Fungicide activity against Cercospora beticola assessed as growth inhibition at 50 ug/mL at 24 to 26 degC measured after 2 days; type: functional; details: 48 h, read-out: GI
Phytophthora infestans [4] = assay: Fungicide activity against Phytophthora infestans assessed as growth inhibition at 50 ug/mL at 24 to 26 degC measured after 2 days; type: functional; details: 48 h, read-out: GI
Puccinia triticina = assay: Fungicide activity against Puccinia triticina assessed as growth inhibition at 50 ug/mL at 24 to 26 degC measured after 2 days; type: functional; details: 48 h, read-out: GI
Alternaria solani [5] = assay: Fungicide activity against Alternaria solani assessed as growth inhibition at 50 ug/mL at 24 to 26 degC measured after 2 days; type: functional; details: 48 h, read-out: GI
Tobacco mosaic virus [6] = assay: Antiviral activity against Tobacco mosaic virus (TMV) infected leaves assessed as viral inhibition at 100 ug/mL at 25 degC for 72 hr; type: functional
Procedure, shortened: (§1)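 Systemic acquired resistance induction was assayed in a tobacco–TMV system. The antivirus inhibition ratio was calculated from the average number of viral lesions on inoculated leaves, relative to the corresponding control.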

Fusarium oxysporum = assay: Fungicide activity against Fusarium oxysporum assessed as growth inhibition at 50 ug/mL at 24 to 26 degC measured after 2 days; type: functional; details: 48 h, read-out: GI
Mycosphaerella arachidis = assay: Fungicide activity against Mycosphaerella arachidis assessed as growth inhibition at 50 ug/mL at 24 to 26 degC measured after 2 days; type: functional; details: 48 h, read-out: GI
Rhizoctonia solani [7] = assay: Fungicide activity against Rhizoctonia solani Kuhn assessed as growth inhibition at 50 ug/mL at 24 to 26 degC measured after 2 days; type: functional; details: 48 h, read-out: GI
Colletotrichum lagenaria = assay: Fungicide activity against Colletotrichum lagenaria assessed as growth inhibition at 50 ug/mL at 24 to 26 degC measured after 2 days; type: functional; details: 48 h, read-out: GI
Tobacco mosaic virus [8] = assay: Antiviral activity against Tobacco mosaic virus (TMV) infected leaves assessed as viral inhibition at 500 ug/mL at 25 degC for 72 hr; type: functional; procedure, shortened: as §1
[9] = tested on: Fusarium oxysporum f. sp. cucumerinum; assay: Fungicide activity against Fusarium oxysporum f. cucumerinum assessed as growth inhibition at 24 to 26 degC measured after 2 days; type: functional, organism-based; details: 48 h
Thanatephorus cucumeris [10] = assay: Fungicide activity against Thanatephorus cucumeris assessed as growth inhibition at 24 to 26 degC measured after 2 days; type: functional, organism-based; details: 48 h
Alternaria solani [11] = assay: Fungicide activity against Alternaria solani assessed as growth inhibition at 24 to 26 degC measured after 2 days; type: functional, organism-based; details: 48 h
Phytophthora infestans [12] = assay: Fungicide activity against Phytophthora infestans assessed as growth inhibition at 24 to 26 degC measured after 2 days; type: functional, organism-based; details: 48 h
Macrophoma = assay: Fungicide activity against Macrophoma kuwatsukai assessed as growth inhibition at 24 to 26 degC measured after 2 days; type: functional, organism-based; details: 48 h
Rhizoctonia solani [13] = assay: Fungicide activity against Rhizoctonia solani assessed as growth inhibition at 24 to 26 degC measured after 2 days; type: functional, organism-based; details: 48 h
Nicotiana tabacum [14] = assay: Induction of systemic acquired resistance in Nicotiana tabacum (tobacco) mosaic virus infected Nicotiana tabacum (tobacco) plant at 100 ug/mL at 25 degC for 72 hr; type: functional
Procedure, shortened: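 Tobacco–TMV system used to assess induced resistance. The antiviral inhibition ratio was calculated from the mean number of viral lesions on inoculated leaves, relative to the matching control.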

Tobacco mosaic virus [15] = assay: Antiviral activity against Tobacco mosaic virus (TMV) infected leaves assessed as viral inhibition at 50 ug/mL at 25 degC for 72 hr; type: functional; procedure, shortened: as §1

Row | SMILES | inhibition of growth at 50 µg/mL [1] | Activity (Nicotiana tabacum [2]) | inhibition of growth at 50 µg/mL (Thanatephorus cucumeris [3]) | inhibition of growth at 50 µg/mL (Cercospora beticola) | inhibition of growth at 50 µg/mL (Phytophthora infestans [4]) | inhibition of growth at 50 µg/mL (Puccinia triticina) | inhibition of growth at 50 µg/mL (Alternaria solani [5]) | inhibition at 100 µg/mL (Tobacco mosaic virus [6]) | inhibition of growth at 50 µg/mL (Fusarium oxysporum) | inhibition of growth at 50 µg/mL (Mycosphaerella arachidis) | inhibition of growth at 50 µg/mL (Rhizoctonia solani [7]) | inhibition of growth at 50 µg/mL (Colletotrichum lagenaria) | inhibition at 500 µg/mL (Tobacco mosaic virus [8]) | Activity (Nicotiana tabacum [14]) | inhibition at 50 µg/mL (Tobacco mosaic virus [15]) | other results
1 | Cc1nnsc1C1=NNC2SC(c3cccc([N+](=O)[O-])c3)=NN12 (configuration not stated) | 12.8% | Toxic | 25% | 0% | 54.8% | 10% | 9.5% | 44.4% | 47.2% | 7.7% | 11.1% | 0% | 44.4% |  |  | 
2 | Cc1nnsc1C1=NNC2SC(C(Cl)(Cl)Cl)=NN12 (configuration not stated) | 83.9% | Toxic | 84.8% | 71.4% | 70.7% | 78.9% | 66.7% | 33.3% | 75% | 63.6% | 83.3% | 64.7% | 27.8% |  |  | EC50 [9]: 11.2 µg/mL (≈ 32.6 µM); EC50 (Thanatephorus cucumeris [10]): 2.5 µg/mL (≈ 7.27 µM); EC50 (Alternaria solani [11]): 14.6 µg/mL (≈ 42.5 µM); EC50 (Phytophthora infestans [12]): 12.5 µg/mL (≈ 36.4 µM); EC50 (Macrophoma): 6.4 µg/mL (≈ 18.6 µM); EC50 (Rhizoctonia solani [13]): 4.1 µg/mL (≈ 11.9 µM)
3 | NC(=O)c1ncn([C@@H]2O[C@H](CO)[C@@H](O)[C@H]2O)n1 [RIBAVIRIN] |  |  |  |  |  |  |  | 21.6% |  |  |  |  | 37.9% | inactive | 16.7% | 
4 | Cc1ccc(NC(=O)c2snnc2C)cc1Cl [TIADINIL] |  |  |  |  |  |  |  | 36.6% |  |  |  |  |  | 48.92% |  | 
5 | Cc1nnsc1C1=NNC2SC(c3ccc(OC(F)(F)F)cc3)=NN12 (configuration not stated) | 17.9% | Toxic | 30.4% | 0% | 4.8% | 70% | 9.5% |  | 44.4% | 15.4% | 11.1% | 18.2% |  |  | 10.2% | 
6 | CCc1cc(C2=NN3C(c4snnc4C)=NNC3S2)nn1C (configuration not stated) | 12.8% | Toxic | 30.4% | 0% | 4.8% | 10% | 9.5% |  | 47.2% | 7.7% | 19.4% | 0% |  |  | 34.8% | 
